Measurements reported in ChEMBL document CHEMBL3877264, “Quinolidene-rhodanine conjugates: Facile synthesis and biological evaluation” (Eur J Med Chem, 2017).
Values after ≈ are worked out from the molar mass of the structure shown.

Key:
Format in all cases: functional
Escherichia coli [1] = assay: Antibacterial activity against Escherichia coli NCIM 2688 measured after 8 hrs; settings: NCIM 2688, 8 h
Outline: (§1)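 Bacteria grown in LB at 37 °C and 180 rpm to OD 1. Compounds added to wells, then 0.1% inoculum of 1 OD culture (620 nm). Growth read as OD at 620 nm after 8 h for gram-negative and after 12 h for gram-positive strains.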

Staphylococcus aureus [2] = assay: Antibacterial activity against of Staphylococcus aureus NCIM 2010 measured after 12 hrs; settings: NCIM 2010, 12 h; outline: as §1
Bacillus subtilis [3] = assay: Antibacterial activity against Bacillus subtilis NCIM 2079 measured after 12 hrs; settings: NCIM 2079, 12 h; outline: as §1
Pseudomonas fluorescens [4] = assay: Antibacterial activity against Pseudomonas fluorescens NCIM 2036 measured after 8 hrs; settings: NCIM 2036, 8 h; outline: as §1
Escherichia coli [5] = assay: Growth inhibition of Escherichia coli NCIM 2688 at 30 ug/ml measured after 8 hrs relative to control; settings: NCIM 2688, 8 h, read-out: GI; outline: as §1
Escherichia coli [6] = assay: Growth inhibition of Escherichia coli NCIM 2688 at 3 ug/ml measured after 8 hrs relative to control; settings: NCIM 2688, 8 h, read-out: GI; outline: as §1
[7] = tested on: Mycobacterium tuberculosis; assay: Growth inhibition of Mycobacterium tuberculosis H37Ra ATCC 25177 at dormant stage measured after 12 days by XTT dye based two fold dilution method; settings: H37Ra ATCC 25177, 288 h
Outline: (§2)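 MTB H37Ra was grown in Dubos medium, then exposed in Mycobacterium pheli minimal medium (pH 6.6) to compounds dissolved in DMSO. The assay ended on day 8 (active) or day 12 (dormant). Viable cells were measured by XTT reduction menadione assay at 470 nm, blank-corrected, relative to vehicle control. Triplicates were expressed as mean ± SD. MIC came from dose-response curves.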

Candida albicans = assay: Antifungal activity against Candida albicans NCIM 3471 by standard agar method
Outline: (§3)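 MICs determined by standard agar method; DMSO as solvent control.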

[8] = tested on: Mycobacterium tuberculosis; assay: Growth inhibition of Mycobacterium tuberculosis H37Ra ATCC 25177 at active stage measured after 8 days by XTT dye based two fold dilution method; settings: H37Ra ATCC 25177, 192 h; outline: as §2
Escherichia coli [9] = assay: Growth inhibition of Escherichia coli NCIM 2688 at 10 ug/ml measured after 8 hrs relative to control; settings: NCIM 2688, 8 h, read-out: GI; outline: as §1
Staphylococcus aureus [10] = assay: Growth inhibition of Staphylococcus aureus NCIM 2010 at 10 ug/ml measured after 12 hrs relative to control; settings: NCIM 2010, 12 h, read-out: GI; outline: as §1
Pseudomonas fluorescens [11] = assay: Growth inhibition of Pseudomonas fluorescens NCIM 2036 at 10 ug/ml measured after 8 hrs relative to control; settings: NCIM 2036, 8 h, read-out: GI; outline: as §1
Staphylococcus aureus [12] = assay: Growth inhibition of Staphylococcus aureus NCIM 2010 at 3 ug/ml measured after 12 hrs relative to control; settings: NCIM 2010, 12 h, read-out: GI; outline: as §1
[13] = tested on: Mycobacterium tuberculosis; assay: Growth inhibition of Mycobacterium bovis BCG ATCC 35743 at dormant stage at 30 ug/ml measured after 12 days by nitrate reductase dye based two fold dilution method relative to control; settings: BCG str. ATCC 35743, 288 h, read-out: GI
Outline: (§4)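 M. bovis BCG was grown in Dubos medium and assayed in Mycobacterium pheli minimal medium (pH 6.6), with compounds from DMSO stocks. Incubation lasted 8 days for active and 12 days for dormant cultures. Viability was read by nitrate reductase at 540 nm against cell-free blanks, with vehicle set as 100% growth. Primary screen was at 30, 10 and 3 µg/ml, in triplicate, mean ± SD. MIC was taken from dose-response curves.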

Bacillus subtilis [14] = assay: Growth inhibition of Bacillus subtilis NCIM 2079 at 30 ug/ml measured after 12 hrs relative to control; settings: NCIM 2079, 12 h, read-out: GI; outline: as §1
[15] = tested on: Mycobacterium tuberculosis; assay: Growth inhibition of Mycobacterium bovis BCG ATCC 35743 at dormant stage at 3 ug/ml measured after 12 days by nitrate reductase dye based two fold dilution method relative to control; settings: BCG str. ATCC 35743, 288 h, read-out: GI; outline: as §4
[16] = tested on: Mycobacterium tuberculosis; assay: Growth inhibition of Mycobacterium bovis BCG ATCC 35743 at dormant stage measured after 12 days by nitrate reductase dye based two fold dilution method; settings: BCG str. ATCC 35743, 288 h; outline: as §4
Staphylococcus aureus [17] = assay: Growth inhibition of Staphylococcus aureus NCIM 2010 at 30 ug/ml measured after 12 hrs relative to control; settings: NCIM 2010, 12 h, read-out: GI; outline: as §1
Bacillus subtilis [18] = assay: Growth inhibition of Bacillus subtilis NCIM 2079 at 3 ug/ml measured after 12 hrs relative to control; settings: NCIM 2079, 12 h, read-out: GI; outline: as §1
Aspergillus flavus = assay: Antifungal activity against Aspergillus flavus NCIM 539 by standard agar method; outline: as §3
Pseudomonas fluorescens [19] = assay: Growth inhibition of Pseudomonas fluorescens NCIM 2036 at 30 ug/ml measured after 8 hrs relative to control; settings: NCIM 2036, 8 h, read-out: GI; outline: as §1
[20] = Antifungal activity against Fusarium oxysporum NCIM 1332 by standard agar method; outline: as §3
[21] = Antifungal activity against Cryptococcus neoformans NCIM 576 by standard agar method; outline: as §3
[22] = tested on: Mycobacterium tuberculosis; assay: Growth inhibition of Mycobacterium bovis BCG ATCC 35743 at dormant stage at 10 ug/ml measured after 12 days by nitrate reductase dye based two fold dilution method relative to control; settings: BCG str. ATCC 35743, 288 h, read-out: GI; outline: as §4
Bacillus subtilis [23] = assay: Growth inhibition of Bacillus subtilis NCIM 2079 at 10 ug/ml measured after 12 hrs relative to control; settings: NCIM 2079, 12 h, read-out: GI; outline: as §1
Pseudomonas fluorescens [24] = assay: Growth inhibition of Pseudomonas fluorescens NCIM 2036 at 3 ug/ml measured after 8 hrs relative to control; settings: NCIM 2036, 8 h, read-out: GI; outline: as §1
[25] = tested on: Mycobacterium tuberculosis; assay: Growth inhibition of Mycobacterium bovis BCG ATCC 35743 at active stage measured after 8 days by nitrate reductase dye based two fold dilution method; settings: BCG str. ATCC 35743, 192 h; outline: as §4
Aspergillus niger = assay: Antifungal activity against Aspergillus niger NCIM 1196 by standard agar method; outline: as §3

| Structure (SMILES) | MIC (Escherichia coli [1]) [µg/mL] | MIC (Staphylococcus aureus [2]) [µg/mL] | MIC (Bacillus subtilis [3]) [µg/mL] | MIC (Pseudomonas fluorescens [4]) [µg/mL] | inhibition of growth at 30 µg/mL (Escherichia coli [5]) [%] | inhibition of growth at 3 µg/mL (Escherichia coli [6]) [%] | IC50 [7] [µg/mL] | IC90 [7] [µg/mL] | IC50 [8] [µg/mL] | IC90 [8] [µg/mL] | inhibition of growth at 10 µg/mL (Escherichia coli [9]) [%] | inhibition of growth at 10 µg/mL (Staphylococcus aureus [10]) [%] | inhibition of growth at 10 µg/mL (Pseudomonas fluorescens [11]) [%] | inhibition of growth at 3 µg/mL (Staphylococcus aureus [12]) [%] | inhibition of growth at 30 µg/mL [13] [%] | inhibition of growth at 30 µg/mL (Bacillus subtilis [14]) [%] | inhibition of growth at 3 µg/mL [15] [%] | IC50 [16] [µg/mL] | IC90 [16] [µg/mL] | inhibition of growth at 30 µg/mL (Staphylococcus aureus [17]) [%] | other results |
| --- | --- | --- | --- | --- | --- | --- | --- | --- | --- | --- | --- | --- | --- | --- | --- | --- | --- | --- | --- | --- | --- |
| NC[C@H]1O[C@H](O[C@H]2[C@H](O)[C@@H](O[C@H]3O[C@H](CO)[C@@H](O)[C@H](N)[C@H]3O)[C@H](N)C[C@@H]2N)[C@H](O)[C@@H](O)[C@@H]1O [KANAMYCIN] | 0.67 (≈ 1.38 µM) | 16 (≈ 33 µM) | 0.25 (≈ 0.516 µM) | 0.012 (≈ 0.0248 µM) | – | – | – | – | – | – | – | – | – | – | – | – | – | – | – | – | – |
| COc1ccc2nc(Cl)c(/C=C3\SC(=S)N(CC(=O)O)C3=O)cc2c1 | > 30 | > 30 | > 30 | > 30 | -50.9 | -23.7 | > 30 | > 30 | > 30 | > 30 | -19.5 | -25.4 | 0.664 | -29.3 | 32 | -33.3 | 6.02 | > 30 | > 30 | -35.7 | MIC (Candida albicans): 150 µg/mL (≈ 380 µM); inhibition of growth at 3 µg/mL (Bacillus subtilis [18]): -37%; MIC (Aspergillus flavus): 200 µg/mL (≈ 507 µM); inhibition of growth at 30 µg/mL (Pseudomonas fluorescens [19]): -6.43%; MIC [20]: 125 µg/mL (≈ 317 µM); MIC [21]: 150 µg/mL (≈ 380 µM); inhibition of growth at 10 µg/mL [22]: 27.3%; inhibition of growth at 10 µg/mL (Bacillus subtilis [23]): -37.3%; inhibition of growth at 3 µg/mL (Pseudomonas fluorescens [24]): -4.12%; IC50 [25]: > 30 µg/mL; IC90 [25]: > 30 µg/mL |
| COc1ccc2cc(/C=C3\SC(=S)N(CCC(=O)O)C3=O)c(Cl)nc2c1 | > 30 | > 30 | > 30 | > 30 | 6.84 | 2.29 | > 30 | > 30 | > 30 | > 30 | 13.7 | -12.1 | -3.31 | -13 | 11.3 | 0.458 | 14.1 | > 30 | > 30 | -17.3 | MIC (Aspergillus niger): 200 µg/mL (≈ 489 µM); MIC (Candida albicans): 150 µg/mL (≈ 367 µM); inhibition of growth at 3 µg/mL (Bacillus subtilis [18]): -3.95%; MIC (Aspergillus flavus): 100 µg/mL (≈ 245 µM); inhibition of growth at 30 µg/mL (Pseudomonas fluorescens [19]): -33.9%; MIC [21]: 150 µg/mL (≈ 367 µM); inhibition of growth at 10 µg/mL [22]: 16.9%; inhibition of growth at 10 µg/mL (Bacillus subtilis [23]): -0.582%; inhibition of growth at 3 µg/mL (Pseudomonas fluorescens [24]): -62.2%; IC50 [25]: > 30 µg/mL; IC90 [25]: > 30 µg/mL |
| CCOc1ccc2nc(Cl)c(/C=C3\SC(=S)N(CC(=O)O)C3=O)cc2c1 | > 30 | > 30 | > 30 | > 30 | 71.9 | 5.91 | > 30 | > 30 | > 30 | > 30 | 18.5 | -13.4 | 24.4 | 2.94 | 9.17 | -2.41 | 26.3 | > 30 | > 30 | -9.57 | MIC (Aspergillus niger): 125 µg/mL (≈ 306 µM); inhibition of growth at 3 µg/mL (Bacillus subtilis [18]): -12.7%; MIC (Aspergillus flavus): 100 µg/mL (≈ 245 µM); inhibition of growth at 30 µg/mL (Pseudomonas fluorescens [19]): 4.87%; MIC [20]: 150 µg/mL (≈ 367 µM); inhibition of growth at 10 µg/mL [22]: 24.8%; inhibition of growth at 10 µg/mL (Bacillus subtilis [23]): -0.253%; inhibition of growth at 3 µg/mL (Pseudomonas fluorescens [24]): -5.49%; IC50 [25]: > 30 µg/mL; IC90 [25]: > 30 µg/mL |
| O=C(O)CCN1C(=O)/C(=C/c2cc3cc(Cl)ccc3nc2Cl)SC1=S | > 30 | > 30 | > 30 | > 30 | 37.3 | 20.6 | > 30 | > 30 | > 30 | > 30 | 27.1 | -36.7 | 6.58 | -7.27 | 56.5 | 0.333 | 13.7 | > 30 | > 30 | -65.7 | MIC (Aspergillus niger): 200 µg/mL (≈ 484 µM); MIC (Candida albicans): 200 µg/mL (≈ 484 µM); inhibition of growth at 3 µg/mL (Bacillus subtilis [18]): 1.91%; MIC (Aspergillus flavus): 100 µg/mL (≈ 242 µM); inhibition of growth at 30 µg/mL (Pseudomonas fluorescens [19]): -10%; MIC [21]: 150 µg/mL (≈ 363 µM); inhibition of growth at 10 µg/mL [22]: 25.7%; inhibition of growth at 10 µg/mL (Bacillus subtilis [23]): -1.12%; inhibition of growth at 3 µg/mL (Pseudomonas fluorescens [24]): 3.17%; IC50 [25]: > 30 µg/mL; IC90 [25]: > 30 µg/mL |
| CC1(C)S[C@@H]2[C@H](NC(=O)[C@H](N)c3ccccc3)C(=O)N2[C@H]1C(=O)O [AMPICILLIN] | 0.41 (≈ 1.17 µM) | 0.12 (≈ 0.343 µM) | 5.89 (≈ 16.9 µM) | 2.83 (≈ 8.1 µM) | – | – | – | – | – | – | – | – | – | – | – | – | – | – | – | – | – |
